Values after ≈ are worked out from the molar mass of the structure shown.
Experiments:
Saccharomyces cerevisiae [1] = test: Resistance index, ratio of MIC80 for Saccharomyces cerevisiae AD over-expressing Candida albicans CDR1 to MIC80 for Saccharomyces cerevisiae AD1-8u(-); type: functional
In short: (§1)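 Yeast (10⁴ cells) grown in YEPD at 30 °C for 48 h with inhibitors at 0.25-400 μM (DMSO stocks); growth read by optical density, inhibitor-free growth set as 100%. MIC80 = concentration giving 80% growth inhibition. RI = MIC80 in AD-CDR1 or AD-MDR1 divided by MIC80 in control AD1-8u⁻. Means ± SD, duplicate samples, at least three independent experiments.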

Candida albicans [2] = test: Inhibition of Candida albicans CDR1 expressed in Saccharomyces cerevisiae AD assessed as potentiation of fluconazole-induced antifungal activity against Saccharomyces cerevisiae AD by checkerboard method
In short: (§2)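 Checkerboard per CLSI in AD1-8u⁻ control, AD-CDR1 or AD-MDR1 cells (10⁴ cells) grown 48 h at 30 °C. Fluconazole 4-209 μM crossed with compound 0.25-400 μM. Growth read by optical density. FIC of each agent is its MIC in combination divided by its MIC alone. FICI is the sum of the fluconazole and compound FICs, with values below 0.5 taken as synergy.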

Candida albicans [3] = test: Inhibition of Candida albicans MDR1 expressed in Saccharomyces cerevisiae AD assessed as potentiation of fluconazole-induced antifungal activity against Saccharomyces cerevisiae AD by checkerboard method; in short: as §2
Saccharomyces cerevisiae [4] = test: Synergistic antifungal activity against Saccharomyces cerevisiae AD1-8u(-) assessed as ratio of compound MIC80 in combinantion with fluconazole to compound alone MIC80 by checkerboard method; type: functional
In short: (§3)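 Checkerboard per CLSI with 10⁴ cells of AD-CDR1, AD-MDR1 or AD1-8u⁻, grown 48 h at 30 °C. Fluconazole 4-209 μM crossed with compound 0.25-400 μM, growth read by optical density. Compound FIC is the compound MIC in combination with fluconazole divided by its MIC alone.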

Candida albicans [5] = test: Inhibition of Candida albicans CDR1 expressed in Saccharomyces cerevisiae AD assessed as reduction in nile red dye efflux at 70 uM after 30 mins by flow cytometry relative to control
In short: (§4)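 AD-CDR1 or AD-MDR1 cells grown in YEPD at 30 °C with shaking from OD600 0.1 to 0.25, then resuspended as a 5% suspension in 1:2 YEPD:water. Nile Red (final 7 μM) added with or without compound at 70 μM, 30 min at 30 °C. Cells washed twice and 10,000 cells analysed by flow cytometry. Efflux rate expressed relative to untreated control cells. Means ± SD, three independent experiments.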

[6] = Lipophilicity, log P of the compound; type: physicochemical; settings: octanol/water
Candida albicans [7] = test: Inhibition of Candida albicans MDR1 expressed in Saccharomyces cerevisiae AD assessed as reduction in nile red dye efflux at 70 uM after 30 mins by flow cytometry relative to control; in short: as §4
Saccharomyces cerevisiae [8] = test: Potentiation of fluconazole-induced antifungal activity against Saccharomyces cerevisiae AD1-8u(-) by checkerboard method; type: functional; in short: as §2
Candida albicans [9] = test: Inhibition of Candida albicans CDR1 expressed in Saccharomyces cerevisiae AD assessed as ratio of compound MIC80 in combinantion with fluconazole to compound alone MIC80 for Saccharomyces cerevisiae AD by checkerboard method; in short: as §3
Saccharomyces cerevisiae [10] = test: Antifungal activity against Saccharomyces cerevisiae AD over-expressing Candida albicans MDR1 after 48 hrs; type: functional; in short: as §1
Saccharomyces cerevisiae [11] = test: Antifungal activity against Saccharomyces cerevisiae AD over-expressing Candida albicans CDR1 after 48 hrs; type: functional; in short: as §1
Saccharomyces cerevisiae [12] = test: Resistance index, ratio of MIC80 for Saccharomyces cerevisiae AD over-expressing Candida albicans MDR1 to MIC80 for Saccharomyces cerevisiae AD1-8u(-); type: functional; in short: as §1
Saccharomyces cerevisiae [13] = test: Antifungal activity against Saccharomyces cerevisiae AD1-8u(-) after 48 hrs; type: functional
In short: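 S. cerevisiae AD1-8u⁻ control strain revived from glycerol stock on YEPD plates and grown in YEPD at 30 °C. 10⁴ cells exposed to compound at 0.25-400 μM for 48 h at 30 °C. Growth read as optical density, with no-inhibitor growth as 100%. MIC80 is the concentration giving 80% growth inhibition. Means ± SD of duplicates from at least three independent experiments.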

Candida albicans [14] = test: Inhibition of Candida albicans MDR1 expressed in Saccharomyces cerevisiae AD assessed as ratio of compound MIC80 in combinantion with fluconazole to compound alone MIC80 for Saccharomyces cerevisiae AD by checkerboard method; in short: as §3
Candida albicans [15] = test: Inhibition of Candida albicans CDR1 expressed in Saccharomyces cerevisiae AD assessed as potentiation of fluconazole-induced antifungal activity against Saccharomyces cerevisiae AD by measuring fold reduction in fluconazole MIC80 by checkerboard method
In short: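 AD-CDR1 cells (10⁴) grown 48 h at 30 °C in a CLSI checkerboard, fluconazole 4-209 μM crossed with compound 0.25-400 μM, growth read by optical density. Fold reduction is derived from the fluconazole MIC alone versus the fluconazole MIC in combination.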

Row | SMILES | Ratio (Saccharomyces cerevisiae [1]) | fractional inhibitory concentration index (FICI) (Candida albicans [2]) | fractional inhibitory concentration index (FICI) (Candida albicans [3]) | Ratio (Saccharomyces cerevisiae [4]) | inhibition (Candida albicans [5]) | logP [6] | inhibition (Candida albicans [7]) | fractional inhibitory concentration index (FICI) (Saccharomyces cerevisiae [8]) | Ratio (Candida albicans [9]) | MIC80 (Saccharomyces cerevisiae [10]) | MIC80 (Saccharomyces cerevisiae [11]) | Ratio (Saccharomyces cerevisiae [12]) | MIC80 (Saccharomyces cerevisiae [13]) | Ratio (Candida albicans [14]) | fold change (FC) (Candida albicans [15])
1 | C/C1=C\[C@@H]2[C@H](CC[C@]3(CO3)[C@H](OC(=O)c3ccccc3)[C@H]3[C@@H](OC(=O)c4ccccc4)[C@@H](C)C[C@]3(O)C1=O)C2(C)C | 0.89 | 1.4 | 1.3 | 1 | 25% | 4.6 | 80% | 2 | 1 | 880 µM (≈ 492 µg/mL) | 803 µM (≈ 449 µg/mL) | 0.98 | 896 µM (≈ 501 µg/mL) | 1 | –
2 | CCCC(=O)O[C@@H]1[C@@H]2[C@@H](OC(=O)CCC)[C@]3(CC[C@H]4[C@@H](/C=C(\C)C(=O)[C@@]2(OC(=O)CCC)C[C@@H]1C)C4(C)C)CO3 | 0.85 | 1.4 | 1.3 | 1 | 35% | 4.3 | 85% | 2 | 1 | 801 µM (≈ 449 µg/mL) | 762 µM (≈ 427 µg/mL) | 0.89 | 892 µM (≈ 500 µg/mL) | 1 | –
3 | C/C1=C\[C@@H]2[C@H](CC[C@]3(CO3)[C@H](OC(=O)Cc3ccccc3)[C@H]3[C@@H](OC(=O)Cc4ccccc4)[C@@H](C)C[C@]3(O)C1=O)C2(C)C | 0.88 | 1.4 | 1.3 | 1 | 10% | 4.91 | 15% | 2 | 1 | 788 µM (≈ 462 µg/mL) | 756 µM (≈ 444 µg/mL) | 0.92 | 853 µM (≈ 500 µg/mL) | 1 | –
4 | CCC(=O)O[C@@H]1[C@@H]2[C@@H](OC(C)=O)[C@]3(CC[C@H]4[C@@H](/C=C(\C)C(=O)[C@@]2(OC(C)=O)C[C@@H]1C)C4(C)C)CO3 | 0.98 | 0.54 | 1.3 | 1 | 10% | 2.32 | 20% | 2 | 0.5 | 498 µM (≈ 244 µg/mL) | 501 µM (≈ 246 µg/mL) | 0.97 | 510 µM (≈ 250 µg/mL) | 1 | 23
5 | C=C1CC[C@H]2[C@@H](/C=C(\C)C(=O)[C@@]3(O)C[C@H](C)[C@H](O)[C@@H]3[C@H]1O)C2(C)C | 1.01 | 1.4 | 1.3 | 1 | 40% | 1.48 | 30% | 2 | 1 | 1480 µM (≈ 494 µg/mL) | 1520 µM (≈ 510 µg/mL) | 0.98 | 1500 µM (≈ 502 µg/mL) | 1 | –
6 | CC(=O)O[C@@H]1[C@@H]2[C@@H](OC(C)=O)[C@]3(CC[C@H]4[C@@H](/C=C(\C)C(=O)[C@@]2(OC(C)=O)C[C@@H]1C)C4(C)C)CO3 | 0.98 | 1.4 | 1.3 | 1 | 20% | 2.7 | 75% | 2 | 1 | 529 µM (≈ 252 µg/mL) | 519 µM (≈ 247 µg/mL) | 0.99 | 525 µM (≈ 250 µg/mL) | 1 | –
7 | C=C1CC[C@H]2[C@@H](/C=C(\C)C(=O)[C@@]3(O)C[C@H](C)[C@H](O)[C@@H]3[C@H]1OC(=O)c1ccc(C(F)(F)F)cc1)C2(C)C | 0.91 | 1.4 | 1.3 | 1 | 70% | 4.16 | 15% | 2 | 1 | 896 µM (≈ 454 µg/mL) | 900 µM (≈ 456 µg/mL) | 0.9 | 988 µM (≈ 500 µg/mL) | 1 | –
8 | C=C1CC[C@H]2[C@@H](/C=C(\C)C(=O)[C@@]3(OC(C)=O)C[C@H](C)[C@H](OC(C)=O)[C@@H]3[C@H]1OC(C)=O)C2(C)C | 4 | 1.4 | 1.3 | 1 | 25% | 3.35 | 35% | 2 | 1 | 2100 µM (≈ 967 µg/mL) | 2100 µM (≈ 967 µg/mL) | 4 | 543 µM (≈ 250 µg/mL) | 1 | –
9 | C=C1CC[C@H]2[C@@H](/C=C(\C)C(=O)[C@@]3(O)C[C@H](C)[C@H](O)[C@@H]3[C@H]1OC(=O)c1ccccc1)C2(C)C | 0.95 | 1.4 | 1.3 | 1 | 85% | 3.19 | 35% | 2 | 1 | 1070 µM (≈ 468 µg/mL) | 1090 µM (≈ 478 µg/mL) | 0.93 | 1140 µM (≈ 500 µg/mL) | 1 | –

Reference: ChEMBL document CHEMBL4020757, “Lathyrol and epoxylathyrol derivatives: Modulation of Cdr1p and Mdr1p drug-efflux transporters of Candida albicans in Saccharomyces cerevisiae model” (Bioorg Med Chem, 2017)
